Test results taken from ChEMBL document CHEMBL3856249 (J Med Chem, 2016).

Key:
[1] = Oral bioavailability in Sprague-Dawley rat at 10 mg/kg; assay type: ADME, organism-based; details: in vivo
[2] = Clearance in Beagle dog at 1 mg/kg, iv or 5 mg/kg, po; assay type: ADME, organism-based, Canis lupus familiaris; details: in vivo
In short: (§1)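 Male Beagle dogs, 1 mg/kg i.v. and 5 mg/kg p.o., vehicle 20% HP-β-CD + HCl solution at pH 4; values are individual animals (two dogs) or mean of three animals ± SD.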

[3] = Lipophilicity, log P of the compound; assay type: physicochemical; details: octanol/water
[4] = Cmax in Beagle dog at 1 mg/kg, iv or 5 mg/kg, po; assay type: ADME, organism-based, Canis lupus familiaris; details: in vivo; in short: as §1
[5] = Elimination half life in Sprague-Dawley rat at […], iv or 10 mg/kg, po; assay type: ADME, organism-based; details: in vivo, read-out: beta t1/2 (converted)
[6] = AUC (0 to infinity) in Beagle dog at 1 mg/kg, iv or 5 mg/kg, po; assay type: ADME, organism-based, Canis lupus familiaris; details: in vivo; in short: as §1
[7] = Metabolic stability in rat liver microsomes assessed as compound metabolized at 5 uM measured after 15 mins; assay type: ADME; details: read-out: Drug metabolism
In short: (§2)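 Human or rat liver microsomes incubated with compound at 5 μM for 15 min; read-out is % of parent metabolized; means of at least two experiments.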

[8] = Apparent permeability across apical to basolateral side over basolateral to apical side in pig LLC-PK1 cells at 1 uM measured after 120 mins; assay type: ADME, cell-based, Sus scrofa
[9] = Clearance in Sprague-Dawley rat at […], iv or 10 mg/kg, po; assay type: ADME, organism-based; details: in vivo
[10] = Tmax in Beagle dog at 1 mg/kg, iv or 5 mg/kg, po; assay type: ADME, organism-based, Canis lupus familiaris; details: in vivo
In short: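 Male Beagle dogs given 5 mg/kg orally and 1 mg/kg intravenously, formulated in 20% HP-β-CD + HCl solution at pH 4. Tmax reported as mean ± SD of three animals.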

[11] = Tmax in Sprague-Dawley rat at […], iv or 10 mg/kg, po; assay type: ADME, organism-based; details: in vivo
[12] = AUC (0 to infinity) in Sprague-Dawley rat at […], iv or 10 mg/kg, po; assay type: ADME, organism-based; details: in vivo
[13] = Oral bioavailability in Beagle dog at 5 mg/kg; assay type: ADME, organism-based, Canis lupus familiaris; details: in vivo; in short: as §1
[14] = Metabolic stability in human liver microsomes assessed as compound metabolized at 5 uM measured after 15 mins; assay type: ADME; details: read-out: Drug metabolism; in short: as §2
[15] = Cmax in Sprague-Dawley rat at […], iv or 10 mg/kg, po; assay type: ADME, organism-based; details: in vivo
[16] = Dissociation constant, pKa of the compound; assay type: physicochemical
[17] = Half life in Beagle dog at 1 mg/kg, iv or 5 mg/kg, po; assay type: ADME, organism-based, Canis lupus familiaris; details: in vivo; in short: as §1
[18] = Ratio of drug level in brain to plasma of Swiss mouse at 10 mg/kg, sc measured after 1 hr; assay type: ADME, organism-based; details: brain and plasma, read-out: BPR
In short: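 Swiss mice, single 10 mg/kg s.c. dose in 20% HP-β-CD + HCl solution at pH 4; brain/plasma ratio taken 1 h post-dose.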

metabolised at […], 5 µM [7] | metabolised at […], 5 µM [14] | Compound | further results
29% | 7% | Fc1ccc(N2CCN(Cc3ccn4c(CC5CC5)nnc4c3C(F)(F)F)CC2)c(F)c1 | bioavailability [1]: 100%; clearance [2]: 4 to 6 mL/min/kg; logP [3]: 4.2; Cmax [4]: 459 to 1400 ng/mL; half-life [5]: 180 min; AUC(0-inf) [6]: 3960 to 9860 ng·h/mL; Papp at 2 h, 1 µM [8]: 22 ×10⁻⁶ cm/s; clearance [9]: 16 mL/min/kg; Tmax [10]: 30 min; Tmax [11]: 300 min; AUC(0-inf) [12]: 11300 ng·h/mL; bioavailability [13]: 18 to 44%; Cmax [15]: 980 ng/mL; pKa [16]: 5; half-life [17]: 420 to 540 min; Kp at 1 h [18]: 2.1
99% | 91% | Fc1ccc(N2CCCN(Cc3ccn4c(CC5CC5)nnc4c3C(F)(F)F)CC2)c(F)c1 | –
96% | 67% | Fc1ccc(COC2CCN(Cc3ccn4c(CC5CC5)nnc4c3C(F)(F)F)CC2)c(F)c1 | –
99% | 97% | CC1(c2ccccc2)CCCN(Cc2ccn3c(CC4CC4)nnc3c2C(F)(F)F)C1 (centres undefined) | –
90% | 13% | FC(F)(F)c1c(CN2CCC(c3ccccc3Cl)CC2)ccn2c(CC3CC3)nnc12 | –
53% | 23% | CCCCn1ccc(N2CCC(c3ccccc3)CC2)c(Cl)c1=O [JNJ-40411813] | logP [3]: 4.6; Cmax [4]: 373 ng/mL; Tmax [10]: 30 min; Tmax [11]: 30 min; bioavailability [13]: 20%; pKa [16]: < 2; Kp at 1 h [18]: 1
85% | 8% | Fc1ccccc1C1CCN(Cc2ccn3c(CC4CC4)nnc3c2C(F)(F)F)CC1 | –
9% | 1% | FC(F)(F)c1c(CN2CCN(c3ccc(Cl)cc3Cl)CC2)ccn2c(CC3CC3)nnc12 | –
57% | 25% | Fc1ccc(OC2CCN(Cc3ccn4c(CC5CC5)nnc4c3C(F)(F)F)CC2)c(F)c1 | –
9% | 6% | Fc1ccc(C2CCN(Cc3ccn4c(CC5CC5)nnc4c3C(F)(F)F)CC2)c(F)c1 | –
98% | 51% | FC(F)(F)c1c(CN2CCCC(c3ccccc3)C2)ccn2c(CC3CC3)nnc12 (centres undefined) | –
98% | 35% | FC(F)(F)c1c(CN2CCC(c3ccccc3)(C(F)(F)F)CC2)ccn2c(CC3CC3)nnc12 | –
75% | 5% | Fc1cccc(F)c1C1CCN(Cc2ccn3c(CC4CC4)nnc3c2C(F)(F)F)CC1 | –
98% | 69% | COC1(c2ccccc2)CCN(Cc2ccn3c(CC4CC4)nnc3c2C(F)(F)F)CC1 | –
99% | 55% | Fc1cccc(F)c1N1CCN(Cc2ccn3c(CC4CC4)nnc3c2C(F)(F)F)CC1 | –
34% | 33% | Fc1ccc([C@H]2CC[C@H](NCc3ccn4c(CC5CC5)nnc4c3C(F)(F)F)CC2)c(F)c1 | –
84% | 81% | Fc1ccc([C@H]2CC[C@@H](NCc3ccn4c(CC5CC5)nnc4c3C(F)(F)F)CC2)c(F)c1 | –
78% | 24% | FC(F)(F)c1c(CN2CCC(F)(c3ccccc3)CC2)ccn2c(CC3CC3)nnc12 | –
25% | – | FC(F)(F)c1c(N2CCC(c3ccccc3)CC2)ccn2c(CC3CC3)nnc12 | logP [3]: 4.4; Cmax [4]: 218 to 472 ng/mL; AUC(0-inf) [6]: 531 to 957 ng·h/mL; Papp at 2 h, 1 µM [8]: 12 ×10⁻⁶ cm/s; clearance [9]: 31 to 37 mL/min/kg; Tmax [10]: 30 min; bioavailability [13]: 18 to 33%; half-life [17]: 66 to 108 min; Kp at 1 h [18]: 1.4
